What was measured:
[1] = target: T1, Bromodomain-containing protein 4 (Homo sapiens, UniProt O60885); experiment: Binding affinity to first bromodomain of BRD4 assessed as change in melting temperature at 100 uM by differential scanning fluorimetry
Procedure, shortened: (§1)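 Thermal shift by differential scanning fluorimetry on a real-time PCR instrument. Bromodomain protein at 2 μM, compound at 100 μM, in 10 mM HEPES pH 7.5, 500 mM NaCl with SyproOrange dye diluted 1:1000. The observed melting temperature shift was measured in duplicate, and the average was reported.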

[2] = target: Bromodomain-containing protein 3 (Homo sapiens) (UniProt Q15059); experiment: Binding affinity to second bromodomain of BRD3 assessed as change in melting temperature at 100 uM by differential scanning fluorimetry; procedure, shortened: as §1
[3] = Binding affinity to LOC93349 assessed as change in melting temperature at 100 uM by differential scanning fluorimetry; procedure, shortened: as §1
[4] = target: T1, Bromodomain-containing protein 4; experiment: Displacement of H4Ac4 peptide from first bromodomain of human BRD4 by peptide displacement assay
Procedure, shortened: (§2)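 AlphaScreen displacement of a biotinylated tetra-acetylated H4 peptide (SGRGK(Ac)GGK(Ac)GLGK(Ac)GGAK(Ac)RHRK(Biotin)) from the bromodomain. Run in duplicate on one plate.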

[5] = target: Bromodomain-containing protein 3 (Homo sapiens) (UniProt Q15059); experiment: Binding affinity to first bromodomain of BRD3 assessed as change in melting temperature at 100 uM by differential scanning fluorimetry; procedure, shortened: as §1
CREB-binding protein [6] = target: T2, CREB-binding protein (Homo sapiens, UniProt Q92793); experiment: Displacement of H3K56Ac from human CREBBP by peptide displacement assay
[7] = target: Protein polybromo-1 (Homo sapiens) (UniProt Q86U86); experiment: Binding affinity to PB1 assessed as change in melting temperature at 100 uM by differential scanning fluorimetry; procedure, shortened: as §1
[8] = target: T3, Bromodomain-containing protein 2 (Homo sapiens, UniProt P25440); experiment: Binding affinity to first bromodomain of BRD2 assessed as change in melting temperature at 100 uM by differential scanning fluorimetry; procedure, shortened: as §1
Target sequence in this assay (P25440 whole entry, looked up): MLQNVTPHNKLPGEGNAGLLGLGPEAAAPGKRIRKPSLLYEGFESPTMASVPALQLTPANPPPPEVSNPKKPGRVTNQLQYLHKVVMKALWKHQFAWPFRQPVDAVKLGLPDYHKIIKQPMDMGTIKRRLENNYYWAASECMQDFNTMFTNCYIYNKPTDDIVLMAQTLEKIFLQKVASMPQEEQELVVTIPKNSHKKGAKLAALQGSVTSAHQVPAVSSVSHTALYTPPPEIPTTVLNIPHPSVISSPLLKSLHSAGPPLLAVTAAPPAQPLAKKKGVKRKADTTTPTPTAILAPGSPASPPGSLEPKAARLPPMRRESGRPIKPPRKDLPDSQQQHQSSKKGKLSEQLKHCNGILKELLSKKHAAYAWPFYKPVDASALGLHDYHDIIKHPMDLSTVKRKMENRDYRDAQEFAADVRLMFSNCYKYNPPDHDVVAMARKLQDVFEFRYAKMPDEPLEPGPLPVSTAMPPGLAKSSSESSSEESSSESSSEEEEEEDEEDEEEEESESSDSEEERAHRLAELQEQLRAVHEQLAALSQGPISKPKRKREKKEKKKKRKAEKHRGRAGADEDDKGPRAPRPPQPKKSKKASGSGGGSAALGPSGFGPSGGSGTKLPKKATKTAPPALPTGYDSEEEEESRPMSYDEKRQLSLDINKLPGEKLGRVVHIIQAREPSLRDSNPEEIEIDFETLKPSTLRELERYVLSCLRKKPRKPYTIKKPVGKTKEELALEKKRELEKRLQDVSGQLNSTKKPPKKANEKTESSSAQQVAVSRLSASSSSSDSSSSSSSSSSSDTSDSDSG

CREB-binding protein [9] = target: T2, CREB-binding protein; experiment: Binding affinity to CREBBP assessed as change in melting temperature at 100 uM by differential scanning fluorimetry; procedure, shortened: as §1
Target sequence in this assay (Q92793 2-2442 limits assumed): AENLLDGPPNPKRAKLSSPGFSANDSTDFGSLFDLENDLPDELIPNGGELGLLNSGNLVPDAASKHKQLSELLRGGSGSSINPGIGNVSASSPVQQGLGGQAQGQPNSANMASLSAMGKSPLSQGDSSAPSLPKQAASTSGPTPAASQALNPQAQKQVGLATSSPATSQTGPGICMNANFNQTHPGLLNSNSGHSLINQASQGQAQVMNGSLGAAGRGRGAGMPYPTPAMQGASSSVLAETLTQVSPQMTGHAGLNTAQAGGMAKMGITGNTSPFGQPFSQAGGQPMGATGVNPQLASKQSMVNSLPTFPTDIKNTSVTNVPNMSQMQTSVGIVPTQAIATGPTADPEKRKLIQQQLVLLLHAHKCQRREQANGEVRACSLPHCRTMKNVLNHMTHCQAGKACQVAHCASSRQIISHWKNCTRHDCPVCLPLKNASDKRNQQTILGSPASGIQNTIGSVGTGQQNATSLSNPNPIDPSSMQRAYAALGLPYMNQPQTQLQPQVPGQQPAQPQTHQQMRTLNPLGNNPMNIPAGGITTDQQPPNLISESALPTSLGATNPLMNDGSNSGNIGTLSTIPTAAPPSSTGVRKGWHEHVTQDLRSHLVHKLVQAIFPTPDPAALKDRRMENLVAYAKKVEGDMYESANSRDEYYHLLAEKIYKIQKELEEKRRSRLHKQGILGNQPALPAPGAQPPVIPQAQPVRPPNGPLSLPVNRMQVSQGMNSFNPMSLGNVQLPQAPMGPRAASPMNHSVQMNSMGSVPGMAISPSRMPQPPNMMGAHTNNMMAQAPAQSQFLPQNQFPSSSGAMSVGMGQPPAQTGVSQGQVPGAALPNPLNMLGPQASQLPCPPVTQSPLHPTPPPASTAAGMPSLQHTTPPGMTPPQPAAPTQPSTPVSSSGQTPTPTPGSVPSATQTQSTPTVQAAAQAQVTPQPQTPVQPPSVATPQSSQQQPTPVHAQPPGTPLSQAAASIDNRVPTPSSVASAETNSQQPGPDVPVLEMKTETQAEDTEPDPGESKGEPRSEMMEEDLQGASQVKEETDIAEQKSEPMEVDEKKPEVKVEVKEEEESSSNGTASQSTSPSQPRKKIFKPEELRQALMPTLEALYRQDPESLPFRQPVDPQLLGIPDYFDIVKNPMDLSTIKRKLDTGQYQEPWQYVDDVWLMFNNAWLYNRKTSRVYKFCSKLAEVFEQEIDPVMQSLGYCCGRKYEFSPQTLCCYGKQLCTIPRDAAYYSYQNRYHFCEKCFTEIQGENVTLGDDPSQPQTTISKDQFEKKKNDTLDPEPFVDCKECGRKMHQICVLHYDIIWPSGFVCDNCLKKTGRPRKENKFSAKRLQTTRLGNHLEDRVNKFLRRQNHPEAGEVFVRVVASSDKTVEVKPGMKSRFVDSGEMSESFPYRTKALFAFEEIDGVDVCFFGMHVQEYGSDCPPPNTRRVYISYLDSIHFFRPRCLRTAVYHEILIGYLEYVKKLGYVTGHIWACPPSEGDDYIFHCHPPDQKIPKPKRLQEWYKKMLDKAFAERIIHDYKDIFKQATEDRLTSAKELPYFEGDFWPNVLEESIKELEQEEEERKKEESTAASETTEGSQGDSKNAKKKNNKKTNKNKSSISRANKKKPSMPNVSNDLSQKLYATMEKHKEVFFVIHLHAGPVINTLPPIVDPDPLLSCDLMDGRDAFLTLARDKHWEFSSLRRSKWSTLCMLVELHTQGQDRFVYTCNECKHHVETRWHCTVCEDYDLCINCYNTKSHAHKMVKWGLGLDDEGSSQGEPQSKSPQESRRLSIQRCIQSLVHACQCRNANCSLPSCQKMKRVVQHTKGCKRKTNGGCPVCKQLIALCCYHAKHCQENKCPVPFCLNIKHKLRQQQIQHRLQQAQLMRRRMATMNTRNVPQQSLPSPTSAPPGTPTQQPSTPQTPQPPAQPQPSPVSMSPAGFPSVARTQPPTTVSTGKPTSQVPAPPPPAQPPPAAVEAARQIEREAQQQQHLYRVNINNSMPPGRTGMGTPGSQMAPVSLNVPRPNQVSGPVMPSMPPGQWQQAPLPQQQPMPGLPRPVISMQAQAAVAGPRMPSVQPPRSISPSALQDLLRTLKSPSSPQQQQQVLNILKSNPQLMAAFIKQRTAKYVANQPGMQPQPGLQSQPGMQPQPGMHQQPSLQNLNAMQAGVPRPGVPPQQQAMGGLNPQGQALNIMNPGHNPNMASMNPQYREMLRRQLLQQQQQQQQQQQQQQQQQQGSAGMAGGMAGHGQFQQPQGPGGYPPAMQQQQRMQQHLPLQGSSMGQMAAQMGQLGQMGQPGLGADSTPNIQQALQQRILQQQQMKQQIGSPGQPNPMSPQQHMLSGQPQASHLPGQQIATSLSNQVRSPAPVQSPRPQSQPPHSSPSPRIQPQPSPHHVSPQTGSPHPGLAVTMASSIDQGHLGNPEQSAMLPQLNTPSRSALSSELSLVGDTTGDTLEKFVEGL

[10] = target: T1, Bromodomain-containing protein 4; experiment: Binding affinity to second bromodomain of BRD4 assessed as change in melting temperature at 100 uM by differential scanning fluorimetry; procedure, shortened: as §1
[11] = target: T3, Bromodomain-containing protein 2; experiment: Binding affinity to second bromodomain of BRD2 assessed as change in melting temperature at 100 uM by differential scanning fluorimetry; procedure, shortened: as §1
Target sequence in this assay (P25440 whole entry, looked up): as the sequence (P25440 whole entry, looked up) above

[12] = target: Bromodomain testis-specific protein (Homo sapiens) (UniProt Q58F21); experiment: Binding affinity to BRDT assessed as change in melting temperature at 100 uM by differential scanning fluorimetry; procedure, shortened: as §1
[13] = target: T3, Bromodomain-containing protein 2; experiment: Displacement of H4Ac4 peptide from first bromodomain of human BRD2 by peptide displacement assay; procedure, shortened: as §2
[14] = target: Histone acetyltransferase KAT2B (Homo sapiens) (UniProt Q92831); experiment: Binding affinity to PCAF assessed as change in melting temperature at 100 uM by differential scanning fluorimetry; procedure, shortened: as §1
[15] = target: T4, Bromodomain adjacent to zinc finger domain protein 2B (Homo sapiens, UniProt Q9UIF8); experiment: Binding affinity to BAZ2B assessed as change in melting temperature at 100 uM by differential scanning fluorimetry; procedure, shortened: as §1
[16] = target: T4, Bromodomain adjacent to zinc finger domain protein 2B; experiment: Inhibition of BAZ2B
CREB-binding protein [17] = target: T2, CREB-binding protein; experiment: Inhibition of CREBBP
Procedure, shortened: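 AlphaScreen peptide-displacement assay with the CREBBP bromodomain, using a biotinylated H3K56Ac histone peptide as the displaced ligand. Each concentration was run in duplicate on the same plate. IC50 was obtained by sigmoidal curve fitting of the duplicate data and reported with 95% confidence intervals, taken from a single assay.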

Histone acetyltransferase KAT2B (Homo sapiens), sequence (Q92831 whole entry, looked up, the tested form may be a part): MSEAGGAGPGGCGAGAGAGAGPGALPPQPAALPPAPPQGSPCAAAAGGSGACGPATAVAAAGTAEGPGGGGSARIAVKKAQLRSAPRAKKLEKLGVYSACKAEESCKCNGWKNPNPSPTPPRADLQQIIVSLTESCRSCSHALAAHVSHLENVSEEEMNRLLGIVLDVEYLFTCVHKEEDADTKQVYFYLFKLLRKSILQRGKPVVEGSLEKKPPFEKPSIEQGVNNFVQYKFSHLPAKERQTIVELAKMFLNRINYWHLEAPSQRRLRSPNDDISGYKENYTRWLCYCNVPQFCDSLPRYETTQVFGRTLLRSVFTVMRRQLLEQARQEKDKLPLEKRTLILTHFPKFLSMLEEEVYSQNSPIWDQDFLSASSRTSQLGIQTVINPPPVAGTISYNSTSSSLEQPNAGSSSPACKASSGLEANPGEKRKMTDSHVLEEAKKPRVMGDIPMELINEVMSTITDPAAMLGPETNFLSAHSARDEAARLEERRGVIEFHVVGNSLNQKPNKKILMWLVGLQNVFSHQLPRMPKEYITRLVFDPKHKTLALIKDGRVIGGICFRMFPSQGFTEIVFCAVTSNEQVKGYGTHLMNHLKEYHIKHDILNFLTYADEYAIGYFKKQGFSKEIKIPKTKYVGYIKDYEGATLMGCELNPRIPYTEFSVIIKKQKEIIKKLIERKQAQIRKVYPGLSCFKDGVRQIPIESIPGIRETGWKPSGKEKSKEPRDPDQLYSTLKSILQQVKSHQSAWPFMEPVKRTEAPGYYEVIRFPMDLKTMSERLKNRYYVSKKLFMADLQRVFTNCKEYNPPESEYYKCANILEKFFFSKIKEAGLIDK
Bromodomain-containing protein 3 (Homo sapiens), sequence (Q15059 2-726 limits assumed): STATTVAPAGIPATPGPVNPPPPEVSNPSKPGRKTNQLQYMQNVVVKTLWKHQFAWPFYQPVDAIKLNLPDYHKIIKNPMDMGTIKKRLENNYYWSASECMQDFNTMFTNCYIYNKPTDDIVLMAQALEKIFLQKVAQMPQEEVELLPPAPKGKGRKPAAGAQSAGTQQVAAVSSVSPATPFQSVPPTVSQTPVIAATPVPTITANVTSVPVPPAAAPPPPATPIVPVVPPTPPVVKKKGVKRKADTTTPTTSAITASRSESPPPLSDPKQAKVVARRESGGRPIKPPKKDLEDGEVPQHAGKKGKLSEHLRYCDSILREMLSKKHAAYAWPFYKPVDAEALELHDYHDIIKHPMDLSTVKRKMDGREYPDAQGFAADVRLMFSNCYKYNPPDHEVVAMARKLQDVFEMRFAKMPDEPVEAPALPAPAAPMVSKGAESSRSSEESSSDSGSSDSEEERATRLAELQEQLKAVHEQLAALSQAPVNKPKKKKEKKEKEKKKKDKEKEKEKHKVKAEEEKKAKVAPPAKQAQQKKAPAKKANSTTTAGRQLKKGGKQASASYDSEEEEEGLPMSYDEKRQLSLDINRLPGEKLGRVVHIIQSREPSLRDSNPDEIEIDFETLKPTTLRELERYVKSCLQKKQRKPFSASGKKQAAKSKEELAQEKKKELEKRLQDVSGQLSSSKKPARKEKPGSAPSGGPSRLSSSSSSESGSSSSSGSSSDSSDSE

Compound `CCOc1cccc(-c2c(C)noc2C)c1` has a ΔTm [1] of 2.8 °C, a ΔTm [2] of 4.2 °C and a ΔTm [3] of -0.9 °C. For the same compound, the IC50 [4] was 23.2 µM, the ΔTm [5] was 2.7 °C and the IC50 (CREB-binding protein [6]) was 86.9 µM. For the same compound, the ΔTm [7] was -0.2 °C, the ΔTm [8] was 1.3 °C and the ΔTm (CREB-binding protein [9]) was 0.7 °C. The ΔTm [10] was 4 °C, the ΔTm [11] was 3.7 °C and the ΔTm [12] was -0.4 °C. It also gave an IC50 [13] of 7.4 µM.

`CCOc1cc(C(C)=O)cc(-c2c(C)noc2C)c1` gave a ΔTm [1] of 5.1 °C, a ΔTm [2] of 6 °C and a ΔTm [3] of -1 °C. The IC50 [4] was 7.5 µM, the ΔTm [5] was 4.8 °C and the IC50 (CREB-binding protein [6]) was 12.9 µM. The ΔTm [7] was -0.3 °C, the ΔTm [8] was 3.2 °C and the ΔTm (CREB-binding protein [9]) was 3.4 °C. The ΔTm [10] was 6.5 °C, the ΔTm [11] was 5.3 °C and the IC50 [13] was 2.3 µM.

Compound `Cc1noc(C)c1-c1cccc(C(C)O)c1` (racemic) has a ΔTm [1] of 5.4 °C, a ΔTm [14] of 0 °C and a ΔTm [2] of 6.5 °C. For the same compound, the ΔTm [3] was -0.8 °C, the IC50 [4] was 9.7 µM and the ΔTm [5] was 5.3 °C. For the same compound, the IC50 (CREB-binding protein [6]) was 45.4 µM, the ΔTm [7] was 0.2 °C and the ΔTm [15] was 0.2 °C. The ΔTm [8] was 3.3 °C, the ΔTm (CREB-binding protein [9]) was 1.5 °C and the ΔTm [10] was 6.3 °C. It also gave a ΔTm [11] of 5.6 °C, a ΔTm [12] of 1.6 °C and an IC50 [13] of 4.2 µM.

In the case of `Cc1noc(C)c1-c1ccccc1`, the ΔTm [1] is reported as 2 °C, the ΔTm [14] is reported as -0.8 °C and the ΔTm [2] is reported as 1.9 °C. The ΔTm [3] was -0.6 °C, the IC50 [4] was 84.2 µM and the ΔTm [5] was 1.6 °C. The IC50 (CREB-binding protein [6]) was over 200 µM, the ΔTm [7] was 0 °C and the ΔTm [15] was -0.1 °C. It also gave a ΔTm [8] of 0.9 °C, a ΔTm (CREB-binding protein [9]) of 0.6 °C and a ΔTm [10] of 2.6 °C. For the same compound, the ΔTm [11] was 2.1 °C, the ΔTm [12] was 0 °C and the IC50 [13] was 34.3 µM.

With `CCOc1cc(-c2c(C)noc2C)cc(C(C)O)c1` (racemic) the ΔTm [1] was 8.5 °C, the ΔTm [2] was 8.9 °C and the ΔTm [3] was -0.9 °C. It also gave an IC50 [4] of 4.8 µM, a ΔTm [5] of 8.5 °C and an IC50 (CREB-binding protein [6]) of 28.1 µM. It also gave a ΔTm [7] of 0 °C, a ΔTm [8] of 6.1 °C and a ΔTm (CREB-binding protein [9]) of 4 °C. For the same compound, the ΔTm [10] was 8 °C, the ΔTm [11] was 8.3 °C and the ΔTm [12] was 3.5 °C. It also gave an IC50 [13] of 1.6 µM.

Work on `CCOC(=O)c1cc(OCC)cc(-c2c(C)noc2C)c1` yielded a ΔTm [1] of 3.7 °C, a ΔTm [2] of 3.8 °C and a ΔTm [3] of -0.2 °C. The IC50 [4] was 7.7 µM, the ΔTm [5] was 3.6 °C and the IC50 (CREB-binding protein [6]) was 49.4 µM. It also gave a ΔTm [7] of -0.1 °C, a ΔTm [8] of 2.3 °C and a ΔTm (CREB-binding protein [9]) of -0.2 °C. It also gave a ΔTm [10] of 3.8 °C, a ΔTm [11] of 3.3 °C and a ΔTm [12] of 1.1 °C. The IC50 [13] was 3.3 µM.

`CC(=O)c1cccc(-c2c(C)noc2C)c1` showed a ΔTm [1] of 2.1 °C, a ΔTm [2] of 2.9 °C and a ΔTm [3] of -0.9 °C. The IC50 [4] was 24.6 µM, the ΔTm [5] was 2 °C and the IC50 (CREB-binding protein [6]) was 55.7 µM. The ΔTm [7] was -0.3 °C, the ΔTm [8] was 1.3 °C and the ΔTm (CREB-binding protein [9]) was 1.2 °C. For the same compound, the ΔTm [10] was 1.9 °C, the ΔTm [11] was 2.6 °C and the ΔTm [12] was -0.2 °C. The IC50 [13] was 6 µM.

`CCOc1cc(C(=O)O)cc(-c2c(C)noc2C)c1` showed a ΔTm [1] of 2.3 °C, a ΔTm [14] of -0.5 °C and a ΔTm [2] of 2.6 °C. The ΔTm [3] was -1.2 °C, the IC50 [4] was 51.2 µM and the ΔTm [5] was 2.2 °C. The IC50 (CREB-binding protein [6]) was 32.2 µM, the ΔTm [7] was -0.1 °C and the ΔTm [15] was -0.1 °C. It also gave a ΔTm [8] of 1.1 °C, a ΔTm (CREB-binding protein [9]) of 2.9 °C and a ΔTm [10] of 2.2 °C. The ΔTm [11] was 2.5 °C, the ΔTm [12] was -0.8 °C and the IC50 [13] was 28.2 µM.

Work on `CN1CCCC1=O` [METHYLPYRROLIDONE] yielded an IC50 [16] of 34000 µM and an IC50 (CREB-binding protein [17]) of 2300 µM.

`Cc1noc(C)c1-c1ccc2c(c1)CN(C)C(=O)N2` gave a ΔTm [1] of 8 °C, a ΔTm [2] of 6.8 °C and a ΔTm [3] of -0.2 °C. For the same compound, the ΔTm [5] was 7.2 °C, the IC50 (CREB-binding protein [6]) was 3.4 µM and the ΔTm [7] was 0.7 °C. For the same compound, the ΔTm [8] was 5.4 °C, the ΔTm (CREB-binding protein [9]) was 3.8 °C and the ΔTm [11] was 6.2 °C. The ΔTm [12] was 3.2 °C.
